Assay [1] has as its target Tyrosine-protein kinase Lck (Homo sapiens, UniProt P06239). Description: Inhibitory activity against recombinant human p56 Lck tyrosine kinase.
Another assay deals with Jurkat. Description: Inhibition of calcium release in Jurkat cells. It is filed as functional, cell-based. Particulars: Homo sapiens. In a few lines:
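Jurkat cells were washed, loaded with Fluo-3 (2 μM final), then held in HBSS with Ca/Mg, HEPES, probenecid and 1% FBS at pH 7.4, giving 3 × 10⁵ cells/mL final. Compound was added for 15 min at room temperature. Anti-CD3 (clone X35, 0.25 μg/mL final) was then added and fluorescence followed for 13 min. EC50 is the mean of ≥2 experiments in duplicate ± SD.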

Assay [2] is described as follows: Inhibition of Extracellular signal-regulated kinase (Erk) - No inhibition at 100 ug/mL.
Assay [3] deals with cAMP-dependent protein kinase (PKA) (Homo sapiens) (UniProt P22694+P17612+P22612). Description: Inhibition of Protein kinase A (PKA) - No inhibition at 500 uM. In kind it is protein assay.
Assay [4] addresses MAP kinase p38 (Homo sapiens) (UniProt O15264+Q15759+Q16539+P53778). In words: Inhibition of Mitogen-activated protein kinase p38 - No inhibition at 10 ug/mL. It is filed as protein assay.
Assay [5] addresses T1, Tyrosine-protein kinase ZAP-70 (Homo sapiens, UniProt P43403).
T1 sequence (P43403 whole entry): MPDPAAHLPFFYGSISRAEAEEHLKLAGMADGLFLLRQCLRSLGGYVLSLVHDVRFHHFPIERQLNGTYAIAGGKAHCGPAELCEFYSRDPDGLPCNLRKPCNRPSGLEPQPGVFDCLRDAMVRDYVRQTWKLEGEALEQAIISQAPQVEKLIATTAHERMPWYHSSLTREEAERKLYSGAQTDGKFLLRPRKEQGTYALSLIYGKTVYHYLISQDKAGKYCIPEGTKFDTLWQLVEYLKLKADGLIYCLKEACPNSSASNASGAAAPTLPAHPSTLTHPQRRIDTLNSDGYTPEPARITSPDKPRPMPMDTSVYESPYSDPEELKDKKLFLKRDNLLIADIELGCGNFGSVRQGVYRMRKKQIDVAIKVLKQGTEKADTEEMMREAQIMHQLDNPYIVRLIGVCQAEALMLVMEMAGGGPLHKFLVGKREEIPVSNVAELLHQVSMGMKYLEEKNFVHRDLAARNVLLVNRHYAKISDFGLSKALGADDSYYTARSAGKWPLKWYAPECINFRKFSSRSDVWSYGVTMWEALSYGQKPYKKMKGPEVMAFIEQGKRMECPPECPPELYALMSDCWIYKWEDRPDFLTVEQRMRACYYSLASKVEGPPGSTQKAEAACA
Description: Inhibition of Zeta-chain (TCR) associated protein kinase 70 kDa (ZAP70) with 1 uM ATP. The method in brief:
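Radiometric kinase assay with enzyme amount set to give a linear response over the reaction period. ATP at 1 μM final with γ³³P-ATP at 20 Ci/mmol. Compounds from 5 mg/mL DMSO stock, final 200 to 1 μg/mL for IC50. Reactions started with enzyme, run 60 min at 30 °C, stopped with TCA/pyrophosphate, filter-harvested, and counted by scintillation.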

The target in assay [6] is Proto-oncogene tyrosine-protein kinase Src (Homo sapiens, UniProt P12931). Description: Inhibition of c-SRC with 1 uM ATP. The method in brief:
(§1)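 Enzyme amount for each kinase chosen to give a linear response over the whole reaction period. Inhibition was read as IC50 or as the highest concentration tested.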

Assay [7] has as its target Tyrosine-protein kinase SYK (Homo sapiens, UniProt P43405). Description: Inhibition of Syk tyrosine kinase. In a few lines:
as §1

For assay [8], the target named is Epidermal growth factor receptor (Homo sapiens, UniProt P00533). Description: Inhibition of Epidermal growth factor receptor.
Chain of Epidermal growth factor receptor (P00533 whole entry): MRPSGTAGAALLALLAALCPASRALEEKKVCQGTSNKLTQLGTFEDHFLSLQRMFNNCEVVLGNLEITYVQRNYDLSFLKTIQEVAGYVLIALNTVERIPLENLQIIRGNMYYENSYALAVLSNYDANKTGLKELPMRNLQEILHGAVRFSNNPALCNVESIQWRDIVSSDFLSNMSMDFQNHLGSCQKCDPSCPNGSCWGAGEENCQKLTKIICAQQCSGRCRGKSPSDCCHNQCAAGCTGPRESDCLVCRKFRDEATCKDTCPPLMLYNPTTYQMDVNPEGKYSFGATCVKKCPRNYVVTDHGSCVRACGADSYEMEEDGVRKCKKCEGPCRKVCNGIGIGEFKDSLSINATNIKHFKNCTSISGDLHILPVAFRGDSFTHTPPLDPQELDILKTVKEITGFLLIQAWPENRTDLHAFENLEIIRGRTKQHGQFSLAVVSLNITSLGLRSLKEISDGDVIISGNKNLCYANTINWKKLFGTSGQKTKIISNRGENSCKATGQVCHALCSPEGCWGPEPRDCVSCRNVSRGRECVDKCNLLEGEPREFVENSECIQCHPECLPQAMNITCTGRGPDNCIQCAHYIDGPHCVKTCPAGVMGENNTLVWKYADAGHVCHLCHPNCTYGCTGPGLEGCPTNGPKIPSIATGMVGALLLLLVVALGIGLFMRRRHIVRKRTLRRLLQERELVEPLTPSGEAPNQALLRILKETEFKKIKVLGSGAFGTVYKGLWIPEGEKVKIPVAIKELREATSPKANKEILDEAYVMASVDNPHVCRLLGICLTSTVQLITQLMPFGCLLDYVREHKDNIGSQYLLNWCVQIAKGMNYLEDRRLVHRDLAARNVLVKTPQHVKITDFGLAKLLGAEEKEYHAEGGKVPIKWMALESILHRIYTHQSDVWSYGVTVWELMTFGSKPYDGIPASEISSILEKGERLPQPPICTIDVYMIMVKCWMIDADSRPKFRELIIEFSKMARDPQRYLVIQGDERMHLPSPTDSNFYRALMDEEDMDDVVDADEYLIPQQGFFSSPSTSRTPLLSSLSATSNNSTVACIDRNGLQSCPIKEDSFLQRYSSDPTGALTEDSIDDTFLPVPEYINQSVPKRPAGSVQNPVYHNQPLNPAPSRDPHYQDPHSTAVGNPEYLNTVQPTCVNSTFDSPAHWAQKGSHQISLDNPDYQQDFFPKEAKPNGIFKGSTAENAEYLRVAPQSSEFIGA

Activity calls are given as the source filed them. No cut-off for these calls is given here. Bounds are passed on as bounds.

The IC50 is the point on the concentration scale where inhibition reaches its midpoint. In general, EC50 refers to the concentration giving half of the maximal effect.

Chain of Tyrosine-protein kinase Lck (P06239 whole entry): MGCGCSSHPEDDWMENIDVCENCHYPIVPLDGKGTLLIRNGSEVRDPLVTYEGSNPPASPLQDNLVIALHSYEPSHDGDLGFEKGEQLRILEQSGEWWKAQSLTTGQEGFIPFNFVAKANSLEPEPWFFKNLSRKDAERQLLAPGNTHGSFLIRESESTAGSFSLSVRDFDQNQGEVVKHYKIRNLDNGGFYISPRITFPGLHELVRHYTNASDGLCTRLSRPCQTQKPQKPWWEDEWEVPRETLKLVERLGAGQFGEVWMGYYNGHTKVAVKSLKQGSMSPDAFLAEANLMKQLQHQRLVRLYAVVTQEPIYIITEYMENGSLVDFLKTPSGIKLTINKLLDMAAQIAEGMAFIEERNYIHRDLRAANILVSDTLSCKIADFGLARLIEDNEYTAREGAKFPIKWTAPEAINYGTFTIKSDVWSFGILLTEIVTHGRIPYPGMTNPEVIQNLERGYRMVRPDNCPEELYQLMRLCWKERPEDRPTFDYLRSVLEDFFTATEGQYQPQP
Chain of Proto-oncogene tyrosine-protein kinase Src (P12931 2-536 limits assumed): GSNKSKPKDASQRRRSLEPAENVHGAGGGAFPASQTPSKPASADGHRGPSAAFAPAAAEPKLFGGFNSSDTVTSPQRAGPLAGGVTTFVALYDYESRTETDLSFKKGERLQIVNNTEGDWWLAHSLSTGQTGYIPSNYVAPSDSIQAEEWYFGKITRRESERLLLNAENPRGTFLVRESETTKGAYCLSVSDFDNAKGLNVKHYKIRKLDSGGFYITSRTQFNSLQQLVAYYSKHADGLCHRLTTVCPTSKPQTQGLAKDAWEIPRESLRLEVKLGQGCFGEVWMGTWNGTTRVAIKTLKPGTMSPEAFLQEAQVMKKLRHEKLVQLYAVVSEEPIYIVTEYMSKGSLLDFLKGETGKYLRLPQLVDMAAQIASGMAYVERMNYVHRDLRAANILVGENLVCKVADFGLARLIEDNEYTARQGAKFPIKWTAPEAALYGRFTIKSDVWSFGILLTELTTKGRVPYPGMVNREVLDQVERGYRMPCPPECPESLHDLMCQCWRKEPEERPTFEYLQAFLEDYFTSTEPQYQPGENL

For `CCc1cccc(CC)c1Nc1nc2ccc3c(c2[nH]1)C(=O)NC(=O)C3(C)C`, the IC50 in assay [1] is > 40 µM.

Regarding `Cc1nc(O)c2c(ccc3[nH]c(Nc4c(Cl)cc(Cl)cc4Cl)nc32)c1C`, the EC50 in the assay with Jurkat turned out to be 0.42 µM. Further, in assay [1], the IC50 came to 0.018 µM.

Consider `CC(C)CC1(C)C(=O)NC(=O)c2c1ccc1nc(Nc3c(Cl)cccc3Cl)[nH]c21` (stereo not drawn), for which the IC50 in assay [1] amounted to 5.1 µM.

With `CC1(C)CNC(=O)c2c1ccc1nc(Nc3c(Cl)cccc3Cl)[nH]c21`, the EC50 in the assay with Jurkat was determined as 5.2 µM. Further, in assay [1], the IC50 came out at 1.1 µM.

Take `Cc1nc(O)c2c(ccc3[nH]c(Nc4c(Cl)cccc4Cl)nc32)c1C`: the NI entry in assay [2], in assay [3] and in assay [4] was “inactive” throughout. Further, in the assay on Jurkat, the EC50 is 0.19 µM.

Consider `O=C1NCCc2ccc3[nH]c(Nc4c(Cl)cccc4Cl)nc3c21`, for which the EC50 in the assay on Jurkat was 1.8 µM. For the same molecule, in [1], the IC50 amounted to 0.38 µM.

For `CN(c1nc2c3c(ccc2[nH]1)C(C)(C)C(=O)NC3=O)c1c(Cl)cccc1Cl`, the IC50 in [1] is 2.5 µM.

Regarding `Cc1nc(O)c2c(ccc3[nH]c(Nc4c(Br)cc(Br)cc4Br)nc32)c1C`, in the assay with Jurkat, the EC50 came to 0.61 µM. Moreover, in [1], the IC50 turned out to be 0.025 µM.

For the molecule `CC1(C)CNCc2c1ccc1[nH]c(Nc3c(Cl)cccc3Cl)nc21`, the IC50 in [1] is > 40 µM.

For the molecule `CC1(C)C(=O)NC(=O)c2c1ccc1nc(Nc3c(Cl)cccc3Cl)[nH]c21`, the EC50 with Jurkat was 9.7 µM. Also, the IC50 in assay [1] is 0.46 µM.

For the molecule `Cc1cccc(Cl)c1Nc1nc2c3c(ccc2[nH]1)C(C)(C)C(=O)NC3=O`, in the assay on Jurkat, the 50% effective concentration (EC50) was found to be 2.9 µM. In addition, the IC50 in [1] came to 0.77 µM.

As to `CC1(C)C(=O)NC(=O)c2c1ccc1[nH]c(Nc3c(F)cccc3F)nc21`, the IC50 in [1] came out at 11 µM.

`Cc1[nH]c(=O)c2c(ccc3[nH]c(Nc4ccccc4Cl)nc32)c1C`: the IC50 in [1] was determined as 0.15 µM.

`CN1C(=O)c2c(ccc3nc(Nc4c(Cl)cccc4Cl)[nH]c23)C(C)(C)C1=O`: the IC50 in assay [1] stood at 9.6 µM.

`Cc1cccc(C)c1Nc1nc2ccc3c(c2[nH]1)C(=O)NC(=O)C3(C)C`: the EC50 in the assay on Jurkat stood at 4.6 µM. Moreover, the IC50 in assay [1] came out at 0.46 µM.

On to `CC1(C)C(=O)NC(=O)c2c1ccc1[nH]c(Nc3c(Cl)c(Cl)cc(Cl)c3Cl)nc21`, for which the 50% inhibitory concentration (IC50) in assay [1] is > 40 µM.

With `CCC1(CC)C(=O)NC(=O)c2c1ccc1[nH]c(Nc3c(Cl)cccc3Cl)nc21`, the IC50 in assay [1] turned out to be 5.9 µM.

Consider `Cn1c(Nc2c(Cl)cccc2Cl)nc2c3c(ccc21)C(C)(C)C(=O)NC3=O`, for which, in assay [1], the IC50 is 2.5 µM.

Turning to `CC1(C)C(=O)NC(=O)c2c1ccc1nc(Nc3c(Br)cc(Br)cc3Br)[nH]c21`, the EC50 in the assay with Jurkat was 7.3 µM. The IC50 in [1] was found to be 0.6 µM.

Regarding `Cc1cccc(Cl)c1Nc1nc2c(ccc3c(C)c(C)nc(O)c32)[nH]1`, in the assay on Jurkat, the EC50 was found to be 0.34 µM. The IC50 in assay [1] stood at 0.027 µM.

As for `CC1(C)C(=O)NC(=O)c2c1ccc1nc(Nc3ccc(Cl)cc3)[nH]c21`, the IC50 in [1] is > 40 µM.

In the case of `CC1(C)C(=O)NC(=O)c2c1ccc1[nH]c(Cc3c(Cl)cccc3Cl)nc21`, the IC50 in [1] worked out at 9.6 µM.

With `CC1(C)C(=O)NC(=O)c2c1ccc1nc(Nc3ccc(Cl)cc3Cl)[nH]c21`, the IC50 in assay [1] was > 40 µM.

`CC1(C)C(=O)NC(=O)c2c1ccc1nc(Nc3ccccc3Cl)[nH]c21`: in [1], the IC50 was > 40 µM.

As to `CC1(C)C(=O)NC(=O)c2c1ccc1[nH]c(Nc3c(Cl)cc(Cl)cc3Cl)nc21`, the EC50 in the assay on Jurkat is 4.3 µM. Moreover, in assay [1], the IC50 came out at 0.73 µM.

On to `Cc1[nH]c(=O)c2c(ccc3nc(Nc4c(Cl)cccc4Cl)[nH]c32)c1C`, for which the IC50 is 80 µM in assay [5]; 0.012 µM in assay [6]; 0.026 µM in [1]; > 100 µM in assay [7]; 100 µM in assay [8].

(Values after ChEMBL document CHEMBL1135526, “Discovery of 2-phenylamino-imidazo[4,5-h]isoquinolin-9-ones: a new class of inhibitors of lck kinase” (J Med Chem, 2002).)
